Each block holds one compound with its values, some of them ahead of it.
Key:
[1] = target: T1, Glycylpeptide N-tetradecanoyltransferase (Plasmodium falciparum (isolate 3D7), UniProt Q8ILW6); assay: Inhibition of Plasmodium falciparum N-myristoyltransferase using [3H]-myristoyl-CoA and GLYVSRLFNRLFQKK(Biotin)-NH2 as substrate after 30 mins scintillation proximity assay
T1 sequence (Q8ILW6 whole entry): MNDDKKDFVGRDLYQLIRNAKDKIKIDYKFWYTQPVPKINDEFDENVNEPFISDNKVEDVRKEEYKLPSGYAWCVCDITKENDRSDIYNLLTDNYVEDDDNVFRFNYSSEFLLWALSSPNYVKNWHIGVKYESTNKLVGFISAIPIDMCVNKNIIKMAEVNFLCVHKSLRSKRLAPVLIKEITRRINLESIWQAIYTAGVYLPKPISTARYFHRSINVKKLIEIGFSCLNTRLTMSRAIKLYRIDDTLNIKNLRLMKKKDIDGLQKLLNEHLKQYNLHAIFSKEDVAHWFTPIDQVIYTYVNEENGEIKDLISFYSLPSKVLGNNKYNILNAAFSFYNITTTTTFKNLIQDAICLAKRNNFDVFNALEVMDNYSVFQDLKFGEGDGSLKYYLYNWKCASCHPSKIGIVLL

[2] = test system: Plasmodium falciparum; assay: Antiplasmodial activity against trophozoite-stage of Plasmodium falciparum 3D7 after 48 hrs by FACS analysis; format: functional, organism-based; conditions: 3D7, 48 h
Summary of the method: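 Synchronous late-trophozoite 3D7 cultures at 1% parasitemia and 2% hematocrit with 0.5% DMSO, exposed to inhibitor from 10 μM down to 0.31 μM for a 48 h cycle at 37 °C. Aliquots stained with diluted hydroethidine for 20 min at 37 °C, then parasitemia read by flow cytometry. Untreated parasites and uninfected RBCs served as controls. EC50 from nonlinear regression, triplicate wells.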

[3] = Selectivity index, ratio of IC50 for human N-myristoyltransferase to IC50 for Plasmodium falciparum N-myristoyltransferase
Summary of the method: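 Buffer was 30 mM Tris pH 7.4 with 4% DMSO; 30 min at 37 °C. Reaction stopped with streptavidin beads at pH 4. […] Ratio is IC50(HsNMT1)/IC50(PfNMT).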

[4] = target: T2, Glycylpeptide N-tetradecanoyltransferase 1 (Homo sapiens, UniProt P30419); assay: Inhibition of human N-myristoyltransferase using [3H]-myristoyl-CoA and GLYVSRLFNRLFQKK(Biotin)-NH2 as substrate after 30 mins scintillation proximity assay
T2 sequence (P30419 whole entry): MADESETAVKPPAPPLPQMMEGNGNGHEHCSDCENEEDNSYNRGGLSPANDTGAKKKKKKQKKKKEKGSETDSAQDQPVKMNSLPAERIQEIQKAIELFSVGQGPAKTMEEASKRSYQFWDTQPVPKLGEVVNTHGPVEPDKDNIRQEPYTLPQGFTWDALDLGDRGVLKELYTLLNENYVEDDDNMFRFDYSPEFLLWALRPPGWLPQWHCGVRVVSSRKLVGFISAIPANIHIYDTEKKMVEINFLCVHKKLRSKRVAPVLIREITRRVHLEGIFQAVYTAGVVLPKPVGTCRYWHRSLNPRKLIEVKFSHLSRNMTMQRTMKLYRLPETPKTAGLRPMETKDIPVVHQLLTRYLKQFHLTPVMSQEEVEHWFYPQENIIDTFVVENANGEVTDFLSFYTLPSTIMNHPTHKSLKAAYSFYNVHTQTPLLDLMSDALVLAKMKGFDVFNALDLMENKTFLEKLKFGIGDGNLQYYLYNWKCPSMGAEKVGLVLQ

[5] = target: Glycylpeptide N-tetradecanoyltransferase 1 (Homo sapiens, UniProt P30419, Y296A); assay: Inhibition of human N-myristoyltransferase Y296A mutant using [3H]-myristoyl-CoA and GLYVSRLFNRLFQKK(Biotin)-NH2 as substrate after 30 mins scintillation proximity assay
[6] = target: Glycylpeptide N-tetradecanoyltransferase (Plasmodium vivax (strain Salvador I), UniProt A5K1A2, Y211A); assay: Inhibition of Plasmodium vivax […] N-myristoyltransferase Y211A mutant using [3H]-myristoyl-CoA and GLYVSRLFNRLFQKK(Biotin)-NH2 as substrate after 30 mins scintillation proximity assay
Summary of the method: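 Purified NMT per 100 µL well: PfNMT 9.4 ng, PvNMT 4.8 ng, PvNMT Y211A 19.2 ng. Each well also held 62.5 nM [3H]-myristoyl-CoA and 500 nM biotinylated peptide in pH 7.4 Tris buffer with 4% DMSO. Incubation ran 30 min at 37°C. Reactions were stopped with streptavidin beads at pH 4 and counted after overnight settling. Inhibitor ranged 500 µM–2 nM. IC50 came from nonlinear regression, in duplicate.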

[7] = Inhibition of Plasmodium vivax wild type N-myristoyltransferase using [3H]-myristoyl-CoA and GLYVSRLFNRLFQKK(Biotin)-NH2 as substrate after 30 mins scintillation proximity assay

Glycylpeptide N-tetradecanoyltransferase (Plasmodium vivax (strain Salvador I), UniProt A5K1A2, Y211A), sequence (A5K1A2 whole entry Y211A): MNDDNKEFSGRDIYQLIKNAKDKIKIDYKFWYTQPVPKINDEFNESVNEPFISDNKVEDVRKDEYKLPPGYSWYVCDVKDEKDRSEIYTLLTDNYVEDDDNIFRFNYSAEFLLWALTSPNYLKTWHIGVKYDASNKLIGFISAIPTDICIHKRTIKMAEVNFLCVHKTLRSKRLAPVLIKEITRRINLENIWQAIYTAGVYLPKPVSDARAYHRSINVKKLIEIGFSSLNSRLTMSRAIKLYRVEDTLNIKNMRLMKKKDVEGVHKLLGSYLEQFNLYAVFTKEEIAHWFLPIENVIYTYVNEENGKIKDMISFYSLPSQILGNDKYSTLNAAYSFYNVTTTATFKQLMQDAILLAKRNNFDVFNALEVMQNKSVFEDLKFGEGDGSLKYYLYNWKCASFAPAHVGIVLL
Glycylpeptide N-tetradecanoyltransferase 1 (Homo sapiens, UniProt P30419, Y296A), sequence (P30419 whole entry Y296A): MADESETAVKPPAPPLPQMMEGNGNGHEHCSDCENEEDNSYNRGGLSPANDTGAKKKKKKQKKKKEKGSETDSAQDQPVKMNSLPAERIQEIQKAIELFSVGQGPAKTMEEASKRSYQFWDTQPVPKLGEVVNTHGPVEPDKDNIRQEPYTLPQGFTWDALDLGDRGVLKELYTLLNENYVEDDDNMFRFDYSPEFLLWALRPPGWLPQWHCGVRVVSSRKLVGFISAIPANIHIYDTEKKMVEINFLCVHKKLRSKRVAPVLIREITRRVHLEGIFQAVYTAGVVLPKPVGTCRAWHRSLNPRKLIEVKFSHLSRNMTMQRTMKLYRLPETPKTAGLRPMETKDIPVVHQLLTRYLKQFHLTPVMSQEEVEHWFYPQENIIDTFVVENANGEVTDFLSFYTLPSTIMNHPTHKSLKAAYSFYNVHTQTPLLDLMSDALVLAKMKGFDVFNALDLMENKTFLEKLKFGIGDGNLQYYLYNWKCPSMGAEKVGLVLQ

Structure (SMILES): Cc1c(C(=O)Oc2ccccc2)oc2cccc(OC3CCNCC3)c12
IC50 [1]: 24.4 µM | EC50 [2]: 10 µM | Ratio IC50 [3]: > 20

Structure (SMILES): Cc1c(C(=O)OCc2ccccc2)oc2cccc(OC3CCNCC3)c12
IC50 [1]: 0.27 µM | IC50 [4]: > 100 µM | EC50 [2]: 1.2 µM | Ratio IC50 [3]: > 400

Structure (SMILES): COc1cccc(COC(=O)c2oc3cccc(OC4CCNCC4)c3c2C)c1
IC50 [4]: 45 µM | IC50 [5]: 10 µM | IC50 [6]: 2.7 µM

Structure (SMILES): Cc1c(C(=O)Nc2ccccc2)oc2cccc(OC3CCNCC3)c12
IC50 [1]: 28.8 µM | EC50 [2]: 5.3 µM | Ratio IC50 [3]: > 10

Structure (SMILES): Cc1c(/C=C/c2ccccc2)oc2cccc(OC3CCNCC3)c12
IC50 [1]: 26.1 µM | Ratio IC50 [3]: > 10

IC50 [1]: > 200 µM
Structure (SMILES): Cc1c(C(=O)NC(C)C)oc2cccc(OC3CCNCC3)c12

IC50 [1]: > 200 µM
Structure (SMILES): O=S(=O)(Cc1ccccc1)c1cc2c(OC3CCNCC3)cccc2o1

Structure (SMILES): Cc1c(C(=O)/C=C/c2ccccc2)oc2cccc(OC3CCNCC3)c12
IC50 [1]: 3.5 µM | EC50 [2]: 2.5 µM | Ratio IC50 [3]: 14

Structure (SMILES): Cc1c(COCc2ccccc2)oc2cccc(OC3CCNCC3)c12
IC50 [1]: 7.1 µM | EC50 [2]: 4.5 µM | Ratio IC50 [3]: 14

Structure (SMILES): CCOC(=O)c1oc2cccc(OCCCNCc3cccnc3)c2c1C
IC50 [1]: 51 µM | IC50 [4]: > 1000 µM

Structure (SMILES): c1ccc(CSc2cc3c(OC4CCNCC4)cccc3o2)cc1
IC50 [1]: 38.2 µM

Structure (SMILES): Cc1c(C(=O)c2ccccc2)oc2cccc(OC3CCNCC3)c12
IC50 [1]: 22 µM | EC50 [2]: 5.3 µM | Ratio IC50 [3]: > 5

IC50 [1]: > 100 µM
Structure (SMILES): Cc1c(C(=O)NC2CCCCC2)oc2cccc(OC3CCNCC3)c12

Structure (SMILES): Cc1c(-c2nc(-c3ccccc3)no2)oc2cccc(OC3CCNCC3)c12
IC50 [1]: 17.9 µM | Ratio IC50 [3]: > 12

Structure (SMILES): Cc1c(C(=O)OCCc2ccccc2)oc2cccc(OC3CCNCC3)c12
IC50 [1]: 4.1 µM

Structure (SMILES): Cc1c(C(=O)NCc2ccccc2)oc2cccc(OC3CCNCC3)c12
IC50 [1]: 13 µM

EC50 [2]: 2.4 µM | Ratio IC50 [3]: 28
Structure (SMILES): Cc1c(C(=O)NCc2cccc3ccccc23)oc2cccc(OC3CCNCC3)c12

Structure (SMILES): Cc1c(C(=O)OCC2CCCCC2)oc2cccc(OC3CCNCC3)c12
IC50 [1]: 9.7 µM

Structure (SMILES): Cc1c(COc2ccccc2)oc2cccc(OC3CCNCC3)c12
IC50 [1]: 6.6 µM | Ratio IC50 [3]: > 16

Structure (SMILES): CCCCc1c(C)nc2ccc(OC)cc2c1SCCC#N
IC50 [7]: 32.7 µM | IC50 [6]: 150 µM

Structure (SMILES): CCOC(=O)c1oc2cccc(OC3CCNCC3)c2c1C
IC50 [1]: 16.5 µM | IC50 [4]: > 200 µM | EC50 [2]: 15 µM

Structure (SMILES): Cc1c(C(=O)OCCCc2ccccc2)oc2cccc(OC3CCNCC3)c12
IC50 [1]: 36.2 µM

Structure (SMILES): Cc1c(CCc2ccccc2)oc2cccc(OC3CCNCC3)c12
IC50 [1]: 131 µM

Structure (SMILES): Cc1c(C(=O)OCc2cccc3ccccc23)oc2cccc(OC3CCNCC3)c12
IC50 [1]: 1.4 µM

Structure (SMILES): Cc1c(-c2nc(Cc3ccccc3)no2)oc2cccc(OC3CCNCC3)c12
IC50 [7]: 6.2 µM | EC50 [2]: 2.1 µM | IC50 [6]: 16.6 µM

EC50 [2]: 4 µM | Ratio IC50 [3]: > 20
Structure (SMILES): Cc1c(C(=O)CCc2ccccc2)oc2cccc(OC3CCNCC3)c12

Structure (SMILES): Cc1c(/C=C\c2ccccc2)oc2cccc(OC3CCNCC3)c12
IC50 [1]: 72 µM

Reference: ChEMBL document CHEMBL2169879, “Design and synthesis of inhibitors of Plasmodium falciparum N-myristoyltransferase, a promising target for antimalarial drug discovery” (J Med Chem, 2012)
